Test results taken from ChEMBL document CHEMBL1136139, “The design, synthesis and evaluation of novel HIV-1 protease inhibitors with high potency against PI-resistant viral strains” (Bioorg Med Chem Lett, 2003).

Assays:
[1] = target: Cytochrome P450 3A4 (Homo sapiens, UniProt P08684); test: Inhibition of human liver microsome Cytochrome P450 3A4
[2] = In vitro intrinsic clearance in human liver microsome; format: ADME; conditions: liver microsomes
Procedure, shortened: (§1)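 The compound was incubated with liver microsomes from rat, dog, rhesus and human. Metabolic stability was expressed as intrinsic clearance scaled to mL/min/kg.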

[3] = system: MT4; test: Ability to inhibit spread of viral infection in MT-4 human T-lymphoidcell infected by PI-resistant HIV-1 (strain Q-60C); format: functional; conditions: read-out: CIC95
Procedure, shortened: (§2)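 MT4 human T-lymphoid cells infected with HIV-1, either wild-type NL4-3 or engineered PI-resistant constructs (4X, K-60C, V-18C, Q-60C) carrying varied patterns of multiple PI resistance mutations; spread of infection in culture followed. Value is CIC95, the compound concentration inhibiting at least 95% of infectious viral spread relative to untreated virus control culture.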

[4] = target: Human immunodeficiency virus type 1 protease (Human immunodeficiency virus 1, UniProt Q72874); test: Inhibitory activity against HIV-1 Protease
[5] = system: MT4; test: Ability to inhibit spread of viral infection in MT-4 human T-lymphoidcell infected by PI-resistant HIV-1 (strain V-18C); format: functional; conditions: read-out: CIC95; procedure, shortened: as §2
[6] = target: Cytochrome P450 2D6 (Homo sapiens, UniProt P10635); test: Inhibition of human liver microsome Cytochrome P450 2D6; format: ADME, microsomes
[7] = target: Cytochrome P450 2C9 (Homo sapiens, UniProt P11712); test: Inhibition of human liver microsome Cytochrome P450 2C9; format: ADME, microsomes
[8] = system: MT4; test: Ability to inhibit spread of viral infection in MT-4 human T-lymphoidcell infected by wild-type HIV-1(strain NL4-3); format: functional; conditions: read-out: CIC95; procedure, shortened: as §2
[9] = system: MT4; test: Ability to inhibit spread of viral infection in MT-4 human T-lymphoidcell infected by PI-resistant HIV-1 (strain K-60C); format: functional; conditions: read-out: CIC95; procedure, shortened: as §2
[10] = system: MT4; test: Ability to inhibit spread of viral infection in MT-4 human T-lymphoidcell infected by PI-resistant HIV-1 (strain 4X Virus); format: functional; conditions: read-out: CIC95; procedure, shortened: as §2
[11] = Cmax was determine after peroral administration at 10 mpk in dog; format: ADME, organism-based, Canis lupus familiaris; parameters: dose 10 mpk, route oral; conditions: in vivo, po, 10 mg/kg
Procedure, shortened: (§3)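 Dogs dosed both intravenously (2 mg/kg) and orally (10 mg/kg). Cmax, half-life, plasma clearance (mL/min/kg) and oral bioavailability (%) were derived from plasma drug levels. The study was IACUC-approved.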

[12] = Oral bioavailability in dog (dose 10 mg/kg); format: ADME, organism-based, Canis lupus familiaris; conditions: in vivo; procedure, shortened: as §3
[13] = Plasma clearance after peroral administration at 10 mpk in dog; format: ADME, organism-based, Canis lupus familiaris; conditions: po, 10 mg/kg, read-out: Clp; procedure, shortened: as §3
[14] = Half life period was determine after peroral administration at 10 mpk in dog; format: ADME, organism-based, Canis lupus familiaris; conditions: in vivo, po, 10 mg/kg; procedure, shortened: as §3
[15] = Cmax was determine after peroral administration at 20 mpk in Rat; format: ADME, organism-based; parameters: dose 20 mpk, route oral; conditions: in vivo, po, 20 mg/kg
Procedure, shortened: (§4)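 Rats were dosed orally across 10–160 mg/kg (10, 20, 50, 160). The 10 mg/kg oral arm was paired with 5 mg/kg intravenous dosing. Cmax, AUC, half-life, plasma clearance (mL/min/kg) and bioavailability (%) were determined at each oral dose.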

[16] = Intrinsic clearance in rat liver microsome; format: ADME; conditions: liver microsomes; procedure, shortened: as §1
[17] = Area under curve was determine after peroral administration at 50 mpk in Rat; format: ADME, organism-based; conditions: in vivo, po, 50 mg/kg; procedure, shortened: as §4
[18] = Area under curve was determine after peroral administration at 160 mpk in Rat; format: ADME, organism-based; conditions: in vivo, po, 160 mg/kg; procedure, shortened: as §4
[19] = Oral bioavailability in Rhesus monkey (dose 10 mg/kg p.o.); format: ADME, organism-based, Macaca mulatta; conditions: in vivo
Procedure, shortened: (§5)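 Rhesus monkeys were given 10 mg/kg orally and 2 mg/kg intravenously. Cmax, half-life, AUC, plasma clearance (mL/min/kg) and bioavailability (%) were taken from plasma concentration profiles.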

[20] = Area under curve was determine after peroral administration at 20 mpk in Rat; format: ADME, organism-based; conditions: in vivo, po, 20 mg/kg; procedure, shortened: as §4
[21] = system: Rattus norvegicus; test: Area under curve was determine after peroral administration at 10 mpk in Rat; format: ADME, organism-based; conditions: in vivo, po, 10 mg/kg; procedure, shortened: as §4
[22] = Half life period was determine after peroral administration at 10 mpk in Rat; format: ADME, organism-based; conditions: in vivo, po, 10 mg/kg; procedure, shortened: as §4
[23] = system: Rhesus monkey; test: Plasma clearance after peroral administration at 10 mpk in Rhesus; format: ADME, organism-based, Macaca mulatta; conditions: in vivo, po, 10 mg/kg; procedure, shortened: as §5
[24] = Oral bioavailability after peroral administration at 50 mpk in Rat; format: ADME, organism-based; conditions: in vivo, 50 mg/kg; procedure, shortened: as §4
[25] = system: Rattus norvegicus; test: Plasma clearance after peroral administration at 10 mpk in Rat; format: ADME, organism-based; conditions: in vivo, po, 10 mg/kg; procedure, shortened: as §4
[26] = Oral bioavailability after peroral administration at 10 mpk in Rat; format: ADME, organism-based; conditions: in vivo, 10 mg/kg; procedure, shortened: as §4
[27] = Half life period was determine after peroral administration at 10 mpk in Rhesus; format: ADME, organism-based, Macaca mulatta; conditions: rhesus monkey, in vivo, po, 10 mg/kg; procedure, shortened: as §5
[28] = Cmax was determine after peroral administration at 50 mpk in Rat; format: ADME, organism-based; parameters: dose 50 mpk, route oral; conditions: in vivo, po, 50 mg/kg; procedure, shortened: as §4
[29] = Oral bioavailability after peroral administration at 160 mpk in Rat; format: ADME, organism-based; conditions: in vivo, 160 mg/kg; procedure, shortened: as §4
[30] = Intrinsic clearance in Rhesus liver microsome; format: ADME, Macaca mulatta; conditions: rhesus monkey, liver microsomes; procedure, shortened: as §1
[31] = Cmax was determine after peroral administration at 160 mpk in Rat; format: ADME, organism-based; parameters: dose 160 mpk, route oral; conditions: in vivo, po, 160 mg/kg; procedure, shortened: as §4
[32] = Oral bioavailability after peroral administration at 20 mpk in Rat; format: ADME, organism-based; conditions: in vivo, 20 mg/kg; procedure, shortened: as §4
[33] = Cmax was determine after peroral administration at 10 mpk in Rhesus; format: ADME, organism-based, Macaca mulatta; parameters: dose 10 mpk, route oral; conditions: rhesus monkey, in vivo, po, 10 mg/kg; procedure, shortened: as §5
[34] = system: Rhesus monkey; test: Area under curve was determine after peroral administration at 10 mpk in Rhesus; format: ADME, organism-based, Macaca mulatta; conditions: in vivo, po, 10 mg/kg; procedure, shortened: as §5
[35] = Cmax was determine after peroral administration at 10 mpk in Rat; format: ADME, organism-based; parameters: dose 10 mpk, route oral; conditions: in vivo, po, 10 mg/kg; procedure, shortened: as §4
[36] = Intrinsic clearance in dog liver microsome; format: ADME, Canis lupus familiaris; conditions: liver microsomes; procedure, shortened: as §1

Sequence of Cytochrome P450 3A4 (P08684 whole entry): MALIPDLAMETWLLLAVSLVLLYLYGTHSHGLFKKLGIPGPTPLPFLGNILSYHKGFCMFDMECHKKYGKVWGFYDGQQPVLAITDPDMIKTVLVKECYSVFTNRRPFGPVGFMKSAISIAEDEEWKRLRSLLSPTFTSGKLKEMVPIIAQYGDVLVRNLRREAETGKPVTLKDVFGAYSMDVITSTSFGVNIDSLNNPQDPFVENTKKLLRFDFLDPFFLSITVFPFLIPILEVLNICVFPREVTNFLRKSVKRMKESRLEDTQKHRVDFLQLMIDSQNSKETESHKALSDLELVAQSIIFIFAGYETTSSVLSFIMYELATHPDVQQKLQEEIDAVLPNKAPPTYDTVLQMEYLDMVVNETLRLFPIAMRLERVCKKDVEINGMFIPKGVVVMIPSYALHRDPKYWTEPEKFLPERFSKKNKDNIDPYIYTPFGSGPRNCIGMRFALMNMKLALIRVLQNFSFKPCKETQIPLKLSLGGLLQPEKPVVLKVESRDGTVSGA
Sequence of Cytochrome P450 2C9 (P11712 whole entry): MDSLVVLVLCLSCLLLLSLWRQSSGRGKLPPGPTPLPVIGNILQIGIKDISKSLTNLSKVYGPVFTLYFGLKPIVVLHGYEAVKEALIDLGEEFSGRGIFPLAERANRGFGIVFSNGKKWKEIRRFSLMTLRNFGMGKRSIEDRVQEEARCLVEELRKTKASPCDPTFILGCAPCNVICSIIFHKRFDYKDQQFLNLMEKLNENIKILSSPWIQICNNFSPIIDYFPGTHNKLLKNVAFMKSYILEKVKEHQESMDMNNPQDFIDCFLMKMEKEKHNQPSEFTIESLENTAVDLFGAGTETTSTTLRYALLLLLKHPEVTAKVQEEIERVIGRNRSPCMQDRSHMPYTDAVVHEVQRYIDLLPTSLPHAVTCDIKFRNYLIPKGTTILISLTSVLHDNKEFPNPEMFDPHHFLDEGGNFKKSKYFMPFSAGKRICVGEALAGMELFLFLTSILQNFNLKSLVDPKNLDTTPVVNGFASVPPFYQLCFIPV
Sequence of Cytochrome P450 2D6 (P10635 whole entry): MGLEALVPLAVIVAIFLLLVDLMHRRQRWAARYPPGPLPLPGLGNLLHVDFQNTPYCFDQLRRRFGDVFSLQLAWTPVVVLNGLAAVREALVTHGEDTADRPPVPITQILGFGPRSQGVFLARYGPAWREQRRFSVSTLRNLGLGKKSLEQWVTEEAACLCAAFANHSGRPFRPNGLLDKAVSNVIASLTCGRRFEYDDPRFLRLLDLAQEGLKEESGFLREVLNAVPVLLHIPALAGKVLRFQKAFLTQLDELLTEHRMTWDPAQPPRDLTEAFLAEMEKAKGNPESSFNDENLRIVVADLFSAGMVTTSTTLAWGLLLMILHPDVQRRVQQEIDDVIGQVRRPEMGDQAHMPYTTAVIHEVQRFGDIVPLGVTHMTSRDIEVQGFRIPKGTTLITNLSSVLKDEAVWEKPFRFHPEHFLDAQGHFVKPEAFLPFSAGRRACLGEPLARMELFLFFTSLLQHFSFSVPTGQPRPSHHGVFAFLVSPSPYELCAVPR

## CC(C)(c1ncc(-c2ccccn2)o1)N1CCN(C[C@@H](O)C[C@@H](Cc2ccccc2)C(=O)N[C@H]2c3ccccc3OC[C@H]2O)[C@H](C(=O)NCC(F)(F)F)C1
[1]
  IC50: 5000 nM
[2]
  CLint scaled: 500 mL/min/kg
[3]
  IC95: 15 nM
[4]
  IC50: 0.04 nM
[5]
  IC95: 62 nM
[6]
  IC50: 22200 nM
[7]
  IC50: 28000 nM
[8]
  IC95: ≤ 8 nM
[9]
  IC95: 31 nM

## CC(C)(C)NC(=O)[C@@H]1CN(Cc2cccnc2)CCN1C[C@@H](O)C[C@@H](Cc1ccccc1)C(=O)N[C@H]1c2ccccc2C[C@H]1O
[3]
  IC95: > 1000 nM
[5]
  IC95: > 1000 nM
[8]
  IC95: 50 nM
[10]
  IC95: 400 nM
[9]
  IC95: > 1000 nM

## O=C(N[C@H]1c2ccccc2OC[C@H]1O)[C@H](Cc1ccccc1)C[C@H](O)CN1CCN(Cc2ncc(-c3ccccn3)o2)C[C@H]1C(=O)NCC(F)(F)F
[3]
  IC95: 125 nM
[4]
  IC50: 0.13 nM
[5]
  IC95: 125 nM
[8]
  IC95: 23 nM
[10]
  IC95: 31 nM

## CC(C)(c1ncc(-c2cccnc2)o1)N1CCN(C[C@@H](O)C[C@@H](Cc2ccccc2)C(=O)N[C@H]2c3ccccc3OC[C@H]2O)[C@H](C(=O)NCC(F)(F)F)C1
[1]
  IC50: 110 nM
[2]
  CLint scaled: 27 mL/min/kg
[11]
  Cmax: 3800 nM
[3]
  IC95: 31 nM
[4]
  IC50: 0.04 nM
[12]
  bioavailability: 10%
[13]
  CL/F: 21 mL/min/kg
[5]
  IC95: 125 nM
[14]
  half-life: 1.57 h
[6]
  IC50: 10500 nM
[7]
  IC50: 33000 nM
[8]
  IC95: ≤ 8 nM
[9]
  IC95: 31 nM

## O=C(N[C@H]1c2ccccc2OC[C@H]1O)[C@H](Cc1ccccc1)C[C@H](O)CN1CCN(Cc2ccc(-c3ccccn3)o2)C[C@H]1C(=O)NCC(F)(F)F
[3]
  IC95: 15 nM
[4]
  IC50: 0.05 nM
[5]
  IC95: 15 nM
[8]
  IC95: ≤ 8 nM
[9]
  IC95: 31 nM

## O=C(N[C@H]1c2ccccc2OC[C@H]1O)[C@H](Cc1ccccc1)C[C@H](O)CN1CCN(Cc2ncc(-c3ccncc3)o2)C[C@H]1C(=O)NCC(F)(F)F
[3]
  IC95: 250 nM
[4]
  IC50: 0.1 nM
[5]
  IC95: 125 nM
[8]
  IC95: 23 nM
[10]
  IC95: 62 nM
[9]
  IC95: 125 nM

## COc1cncc(-c2cnc(C(C)(C)N3CCN(C[C@@H](O)C[C@@H](Cc4ccccc4)C(=O)N[C@H]4c5ccccc5OC[C@H]4O)[C@H](C(=O)NCC(F)(F)F)C3)o2)c1
[15]
  Cmax: 370 nM
[16]
  CLint: 87 mL/min/kg
[1]
  IC50: 40 nM
[17]
  AUC: 4.02 µM·h
[18]
  AUC: 15.7 µM·h
[2]
  CLint scaled: 13 mL/min/kg
[19]
  bioavailability: 2.2%
[11]
  Cmax: 4300 nM
[20]
  AUC: 0.38 µM·h
[21]
  AUC: 0.03 µM·h
[3]
  IC95: 31 nM
[22]
  half-life: 0.433 h
[4]
  IC50: 0.02 nM
[23]
  Clp: 33 mL/min/kg
[24]
  bioavailability: 40.5%
[25]
  Clp: 104 mL/min/kg
[26]
  bioavailability: 1.5%
[12]
  bioavailability: 30%
[27]
  half-life: 1.22 h
[28]
  Cmax: 3060 nM
[29]
  bioavailability: 47.2%
[30]
  CLint: 120 mL/min/kg
[13]
  CL/F: 18 mL/min/kg
[31]
  Cmax: 6880 nM
[5]
  IC95: 15 nM
[14]
  half-life: 1.02 h
[32]
  bioavailability: 9.2%
[6]
  IC50: 8700 nM
[33]
  Cmax: 100 nM
[7]
  IC50: 30000 nM
[8]
  IC95: ≤ 8 nM
[34]
  AUC: 0.12 µM·h
[9]
  IC95: 15 nM
[35]
  Cmax: 40 nM
[36]
  CLint: 67 mL/min/kg

## O=C(N[C@H]1c2ccccc2OC[C@H]1O)[C@H](Cc1ccccc1)C[C@H](O)CN1CCN(Cc2ncc(-c3cccnc3)o2)C[C@H]1C(=O)NCC(F)(F)F
[3]
  IC95: 125 nM
[4]
  IC50: 0.14 nM
[5]
  IC95: 250 nM
[8]
  IC95: 27 nM
[10]
  IC95: 62 nM
[9]
  IC95: 125 nM

## CC(C)(c1ncc(-c2cnccc2Cl)o1)N1CCN(C[C@@H](O)C[C@@H](Cc2ccccc2)C(=O)N[C@H]2c3ccccc3OC[C@H]2O)[C@H](C(=O)NCC(F)(F)F)C1
[1]
  IC50: 40 nM
[2]
  CLint scaled: 35 mL/min/kg
[11]
  Cmax: 1000 nM
[4]
  IC50: 0.02 nM
[12]
  bioavailability: 8%
[13]
  CL/F: 19 mL/min/kg
[5]
  IC95: 31 nM
[14]
  half-life: 1.53 h
[6]
  IC50: 4170 nM
[7]
  IC50: 21000 nM
[8]
  IC95: ≤ 8 nM
[9]
  IC95: 16 nM
